ChEMBL document CHEMBL1152644, “Synthesis of isoquinolinone-based tetracycles as poly (ADP-ribose) polymerase-1 (PARP-1) inhibitors” (Bioorg Med Chem, 2009)
Structures can show the parent of a compound that is named as a salt.

Columns and labels:
[1] = system: HCT-116; test: Cytotoxicity against human HCT116 cells after 2 days; details: HCT-116, 48 h
[2] = system: DU-145; test: Cytotoxicity against human DU145 cells at 10 uM by MTT assay; assay type: functional
[3] = molecular target: Poly [ADP-ribose] polymerase 1 (Homo sapiens, UniProt P09874); test: Inhibition of PARP1
Chain of Poly [ADP-ribose] polymerase 1 (P09874 whole entry): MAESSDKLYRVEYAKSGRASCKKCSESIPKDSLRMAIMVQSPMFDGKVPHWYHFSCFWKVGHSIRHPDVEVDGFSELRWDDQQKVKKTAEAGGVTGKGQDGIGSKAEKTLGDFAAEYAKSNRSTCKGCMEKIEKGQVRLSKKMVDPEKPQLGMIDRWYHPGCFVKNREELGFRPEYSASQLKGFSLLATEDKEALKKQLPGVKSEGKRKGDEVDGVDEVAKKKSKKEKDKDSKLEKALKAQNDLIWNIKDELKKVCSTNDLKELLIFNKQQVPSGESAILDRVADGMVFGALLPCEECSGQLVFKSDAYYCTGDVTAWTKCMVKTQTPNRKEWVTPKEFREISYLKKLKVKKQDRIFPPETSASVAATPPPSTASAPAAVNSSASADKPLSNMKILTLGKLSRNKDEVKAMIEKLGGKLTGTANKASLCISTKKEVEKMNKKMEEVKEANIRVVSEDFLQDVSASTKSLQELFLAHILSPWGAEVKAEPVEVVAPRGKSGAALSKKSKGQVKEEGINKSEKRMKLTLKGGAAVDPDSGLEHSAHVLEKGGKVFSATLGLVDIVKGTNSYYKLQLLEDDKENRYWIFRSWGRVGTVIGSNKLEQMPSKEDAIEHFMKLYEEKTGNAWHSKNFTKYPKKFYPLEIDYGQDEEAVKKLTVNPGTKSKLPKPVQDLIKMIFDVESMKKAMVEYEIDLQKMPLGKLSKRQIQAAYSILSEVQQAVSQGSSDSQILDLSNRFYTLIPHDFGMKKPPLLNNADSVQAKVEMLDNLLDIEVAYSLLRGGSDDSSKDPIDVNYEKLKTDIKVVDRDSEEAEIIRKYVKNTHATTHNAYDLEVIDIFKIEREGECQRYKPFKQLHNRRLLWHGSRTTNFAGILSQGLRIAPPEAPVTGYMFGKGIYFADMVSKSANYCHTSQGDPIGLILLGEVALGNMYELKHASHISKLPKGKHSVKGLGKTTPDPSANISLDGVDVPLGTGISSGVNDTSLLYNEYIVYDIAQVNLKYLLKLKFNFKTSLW

[4] = system: HCT-116; test: Induction of etoposide-induced cytotoxicity in human HCT116 cells assessed as potentiation factor, ratio of cytotoxic IC50 for etoposide alone to cytotoxic IC50 etoposide in presence of drug; assay type: functional
Method in brief: (§1)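 HCT116 cells in RPMI 1640 with 10% FBS at 37 °C under 5% CO2 were seeded at 3 x 10^4 cells/well and grown overnight. On day 2, medium was replaced with graded temozolomide or etoposide, with or without PARP-1 inhibitor at 0.5 µM. On day 4, CCK-8 was added for 4 h and A450 read. IC50 came from four-parameter logistic fits. Potentiation factor = IC50 (agent alone)/IC50 (agent + inhibitor); mean±S.D. of ≥3 independent experiments.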

[5] = system: HCT-116; test: Induction of temozolomide-induced cytotoxicity in human HCT116 cells assessed as potentiation factor, ratio of cytotoxic IC50 for temozolomide alone to cytotoxic IC50 temozolomide in presence of drug; assay type: functional
Method in brief: as §1

Row | SMILES | IC50 [3] [µM] | IC50 [1] [µM] | inhibition at 10 µM [2] [%] | PF50 [4] | PF50 [5]
1 | Cn1nnc2c(C(N)=O)ncn2c1=O [TEMOZOLOMIDE] | – | 4.34 | – | – | –
2 | O=c1[nH]c2c(nc3ccc(Br)cn32)c2ccccc12 | 12.1 | – | 6.8 | – | –
3 | O=c1[nH]c2c(nc3ccccn32)c2ccccc12 | 0.85 | – | 7.9 | – | –
4 | O=c1[nH]c2c(nc3cc(S(=O)(=O)NCCCN4CCOCC4)ccn32)c2ccccc12 | 0.036 | – | – | – | –
5 | CC[C@@]1(O)C(=O)OCc2c1cc1n(c2=O)Cc2cc3ccccc3nc2-1 [CAMPTOTHECIN] | – | – | 69.4 | – | –
6 | COc1cc([C@@H]2c3cc4c(cc3[C@@H](O[C@@H]3O[C@@H]5CO[C@@H](C)O[C@H]5[C@H](O)[C@H]3O)[C@H]3COC(=O)[C@H]23)OCO4)cc(OC)c1O [ETOPOSIDE] | – | 14.4 | 72.1 | – | –
7 | O=c1[nH]c2c(nc3c4ccccc4ccn32)c2ccccc12 | 4.11 | – | 25.5 | – | –
8 | Cc1cc(C)n2c(c1)nc1c3ccccc3c(=O)[nH]c12 | > 100 | – | 38.5 | – | –
9 | COc1cccc2c1C(=O)c1c(O)c3c(c(O)c1C2=O)C[C@@](O)(C(=O)CO)C[C@@H]3O[C@H]1C[C@H](N)[C@H](O)[C@H](C)O1 [DOXORUBICIN HYDROCHLORIDE] | – | – | 70.3 | – | –
10 | O=c1[nH]c2c(nc3ncccn32)c2ccccc12 | 5.78 | – | 14.2 | – | –
11 | Cc1ccn2c(n1)nc1c3ccccc3c(=O)[nH]c12 | 0.56 | – | 27.7 | 1.2 | 1.1

The next lines start with results.

Row | IC50 [3] [µM] | SMILES | IC50 [1] [µM] | inhibition at 10 µM [2] [%] | PF50 [4] | PF50 [5]
12 | > 100 | COc1cc2nc3c4ccccc4c(=O)[nH]c3n2cn1 | – | 0 | – | –
13 | 3.23 | O=c1[nH]c2c(nc3cnccn32)c2ccccc12 | – | 18.7 | – | –
14 | 5.87 | O=c1[nH]c2c(nc3cc(Cl)ccn32)c2ccccc12 | – | 11.4 | – | –
15 | 0.47 | Cc1ccn2c(c1)nc1c3ccccc3c(=O)[nH]c12 | – | 0 | 1.7 | 1.7
16 | 14.8 | O=c1[nH]c2c(nc3ccc(Cl)cn32)c2ccccc12 | – | 0.2 | – | –
17 | 4.27 | Cc1ccc2nc3c4ccccc4c(=O)[nH]c3n2c1 | – | 19.2 | – | –
18 | > 100 | Cc1cccc2nc3c4ccccc4c(=O)[nH]c3n12 | – | 25.6 | – | –
19 | 3.31 | Cc1cccn2c1nc1c3ccccc3c(=O)[nH]c12 | – | 9.1 | – | –
20 | 10.8 | O=C1NCCc2c(OCCCCN3CCCCC3)cccc21 | – | – | – | –
